b-catenin transl – beta-catenin nuclear translocation modulation | HeLa beta-catenin nuclear translocation, immunofluorescence imaging | nuclear translocation activity, % at 5 µM | 0.3% of 190,000 active;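 active = nuclear translocation activity above 50% at 5 µM, with a well cell count of 50 or more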;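 also: per-cell ratio of nuclear to cytoplasmic median beta-catenin stain intensity; plate controls were DMSO negative control for no effect and GSK-3 inhibitor IX positive control for full effect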
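assay system = human HeLa cells, endogenous beta-catenin | times = compound treatment 24 h, 37°C, 5% CO2 | detection = Anti-beta-catenin immunofluorescence on PFA-fixed, Triton-permeabilized cells, DAPI nuclei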
L major viab – inhibitors of Leishmania major promastigote growth; AID 1063; inhibition, % at 10 µM; Leishmania major promastigotes, resazurin fluorescence viability; 9% of 200,000 active; in the data active = inhibition above about 50%;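 also: promastigotes grown with compound for 44 hours at 28 °C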
Dynein transport – dynein cargo transport inhibition | 3617.4 mouse cells, GR-EGFP nuclear translocation imaging; test concentration mostly 20 µM; stimulated with dexamethasone, 1 µM; stronger effect = lower value | z-score, hits read low | 0.47% of 220,000 active;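 active = plate z-score of nuclear minus cytoplasmic receptor signal below a set negative limit, without overly bright fluorescence or cell loss, cut at about -3.5 in these data, passing the limit was not always enough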;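 also: z-score of nuclear minus cytoplasmic ring GR-EGFP intensity difference per well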
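Buffer or medium – tet-free medium with charcoal-stripped serum · Signal – automated 10x imaging of fixed Hoechst-stained cells · Also added – dexamethasone agonist, 1.0 µM final, for 30 min · Incubation – induction 48 h, compound 1 h, agonist 30 min · Read-out – GR-EGFP nuclear translocation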
Autophagy mod – alters autophagy in cells. calls only at 10 µM (by protocol). AID 463193. MEF GFP-LC3 puncta imaging; test concentration mostly 10 µM. 0.98% of 190,000 active;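 active = percentage of spot-positive cells more than 3 SD above its plate mean, without a fluorescence outlier flag or 80% toxicity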;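 also: spot-positive cell cutoff set from DMSO-treated cells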
MT stabilize HCS – microtubule stabilization, imaging screen; HeLa tubulin immunostaining HCS, 24 h; share of cells brighter than vehicle mean+2SD; AID 2205; % tubulin-high responders, % at 10 µM; 0.83% of 200,000 active;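 active = plate Z-score above 3 for both tubulin-high and condensed-nucleus cell shares, with cell loss under 80%, at 10 µM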;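 also: anti alpha tubulin signal scored within the nucleus-defined area of each cell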
CHOP inh – inhibitors of CHOP induction in ER stress response; inhibition, % at 10 µM; 3.8% of 220,000 active; CHO-K1 CHOP-promoter luciferase, tunicamycin-induced, 15-18 h;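 active = compounds that reduced the stress-induced luciferase reporter signal by more than about 70% of percent inhibition, limit read from the data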;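 also: 0% = tunicamycin plus vehicle and 100% = wells without tunicamycin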
* hit, by the source's call; i = inactive; · = no result shown; + = active, no number. Only some compounds are listed: those with a hit (about 12% of all), similar ones and a draw of the others.

SMILES	b-catenin transl	L major viab	Dynein transport	Autophagy mod	MT stabilize HCS	CHOP inh
Cc1ccc(NCC(=O)N/N=C\c2ccc([N+](=O)[O-])o2)cc1	-1.2	100.1*	-0.819	i	2.7	-2.0
CC(C)CCN1CCN(CC#Cc2ccccc2)CC1CCO (stereo not given)	0.6	80.4*	0.196	i	2.1	22.1
CSCCOC(=O)c1[nH]c2c(c1C)C(=O)CC(c1ccco1)C2 (stereo not given)	92.4*	5.7	-0.452	i	7.9	·
O=C(NCCN1CCN(c2ccccc2F)CC1)c1cccn2c(=O)c3ccccc3nc12	-1.8	7.3	-0.501	i	4.0	76.1*
O=C1c2cccc3cccc(c23)C(=O)N1CCN1CCN(CC(O)COc2ccccc2)CC1 (stereo not given)	-0.2	97.1*	-0.708	i	5.0	14.1
O=C(COC(=O)CCC(=O)c1cccs1)NCc1ccccc1	-0.8	-1.0	0.995	i	2.7	4.0
CC(/C=N/NC(=O)c1nn(C)c(C)c1Br)=C\c1ccccc1	2.9	-4.5	-0.0144	i	4.9	17.1
CC1(C)Cc2c(c(-c3ccco3)nc3sc4c(NCC5CCCO5)ncnc4c23)CO1 (stereo not given)	0.0	-0.7	-0.44	i	3.0	94.8*
CC(C)OC(=O)COc1ccc(-c2ccccc2)cc1	·	-7.9	0.167	i	0.3	10.1
O=C(O)CCNS(=O)(=O)c1ccc(Oc2ccccc2)cc1	·	-12.6	-0.71	i	2.2	56.8
CCOc1ccc(NCC(=O)Nc2ccc(C)cc2C)cc1	-0.4	14.1	-0.573	i	2.8	19.1
CC(=O)NN1C(=O)c2ccccc2NC1c1ccc([N+](=O)[O-])o1 (stereo not given)	-1.1	66.0*	-1.33	i	2.6	25.3
O=S(=O)(c1ccccc1)N1CCN=C1SCc1cccc(Cl)c1	-6.2	22.0	-0.0934	i	1.9	28.7
COc1ccc(CNC(=O)COC(=O)c2ccco2)cc1	0.9	-0.4	-1.1	i	3.5	-11.7
COc1ccc(C2NC(=O)NC(c3ccccc3)=C2c2nc3ccccc3s2)cc1 (stereo not given)	-4.4	37.4	-0.486	i	1.4	63.6
CCOC(=O)c1c(C)n(C)c2ccc(OCC(O)CNC(CC)CO)cc12 (stereo not given)	-4.6	6.5	-0.285	i	3.9	-22.8
CC(C)=CCC/C(C)=C/C=N/NC(=O)c1ccccc1[N+](=O)[O-]	1.2	94.4*	-0.659	i	3.3	63.8
Cc1ccc(Nc2nnc(C3C(=O)N(C)C4(C)CC3c3cc(Br)ccc3O4)s2)cc1 (stereo not given)	-1.6	68.8*	0.65	i	4.0	61.4
COc1ccc2nccnc2c1[N+](=O)[O-]	-3.1	·	0.026	·	·	11.8
Cn1ncnc1SCc1cn2cccnc2n1	0.0	-0.2	0.889	i	3.5	8.0
COc1ccc(CNCC(O)(c2ccc(Cl)cc2)c2ccc(Cl)cc2)cc1	-1.6	100.5*	-1.01	i	1.7	40.4
C=CCc1cccc(C2Nc3ccccc3C(=O)N2O)c1O (stereo not given)	0.8	-8.3	-0.307	i	4.0	29.9
COc1ccc(S(=O)(=O)Nc2ccc(F)cc2)cc1N(C)S(=O)(=O)c1ccc(Cl)cc1	-0.9	100.2*	0.303	i	2.9	50.9
CC(C)=CCSc1nnc([C@@H](NC(=O)OC(C)(C)C)C(C)C)o1	-2.5	26.2	-0.211	i	1.8	12.7
Oc1ccc(-c2csc(-c3cccnc3)n2)cc1O	-1.0	·	0.0201	·	·	39.9
SMILES	b-catenin transl	L major viab	Dynein transport	Autophagy mod	MT stabilize HCS	CHOP inh
CC12CN3CC(C)(CN(C1)C3c1ccc(F)cc1)C2 (stereo not given)	-2.0	-4.4	2.59	i	5.0	0.3
O=[N+]([O-])c1cc(Cl)cc(/C=N\Nc2ccccn2)c1O	1.7	98.0*	-0.109	i	1.3	93.3*
Cc1cc(C)n(C(=O)Cn2nc([N+](=O)[O-])c(Br)c2C)n1	0.6	-6.9	-0.118	i	1.7	-13.1
CC1CC(C)(C)NC(=S)N1CC(=O)N1CCN(Cc2ccc3c(c2)OCO3)CC1 (stereo not given)	-0.9	-5.1	-0.227	i	2.1	14.2
O=C(NCc1ccccc1)NC1(C(=O)N2CCN(c3ccccc3)CC2)CCCCC1	1.3	53.9*	0.0921	i	2.8	18.8
COc1cccc(CN(C)C(=O)c2cccc(OC3CCN(C4CCCC4)CC3)c2)c1	-1.4	63.5*	-0.79	i	1.7	15.3
Cc1c(Br)cc(C(=O)OC2CCN(C)CC2)c(C)c1C	2.3	86.3*	2.09	+	3.2	13.4
O=C1OCC2=C1C(c1ccc(F)cc1)c1cc3c(cc1N2)OCCO3 (stereo not given)	77.9*	-0.3	-0.125	i	11.6	16.2
COc1ccc(NC(=O)CCC(=O)c2cccs2)cc1S(=O)(=O)Nc1ccc(Cl)cc1	20.1	6.8	-0.466	i	17.4*	28.9
CCOC(=O)N1CCC(N2CCCC(CO)(Cc3cccc(Cl)c3)C2)CC1 (stereo not given)	-1.5	87.2*	-0.646	i	3.5	12.8
COc1cc(/C=N/Nc2nc(C)nc3c2cnn3-c2ccccc2)ccc1O	63.3*	22.9	1.83	i	15.8*	19.2
Cc1cccc(NC(=O)CNc2cc(C)ccc2C)c1	-3.8	12.5	-0.927	i	3.7	77.3*
CCCNC(=O)OCc1cccnc1Sc1ccc(C)cc1	-3.8	-7.7	0.464	i	3.1	-19.0
N#CC1=C2SCC(O)(c3ccccc3)N2C(=O)CC1c1cccs1 (stereo not given)	175.5*	90.4*	-0.763	i	31.8*	·
CCOC(=O)c1c(C)nc2sc3c(=O)n(-c4ccc(C)cc4)cnc3c2c1-c1ccc(OC)cc1	-0.2	-0.4	0.474	i	1.7	-3.3
O=C1CCCC2=C1C(c1ccc(Cl)cc1)C1C(=O)c3ccccc3C1=N2 (stereo not given)	·	57.0*	0.184	i	1.9	26.6
COc1ccc(C2CC(c3ccccc3)=NN2C(=O)COC(=O)c2cc(S(=O)(=O)N3CCOCC3)ccc2F)cc1 (stereo not given)	-1.6	27.1	0.265	i	1.6	-65.0
O=S(=O)(c1ccc(Cl)cc1)N1c2ccccc2Oc2nc3ccccc3nc21	5.1	-3.3	-0.34	i	24.5*	9.4
Cc1cc(Oc2ccc3ccccc3c2)nc(SCC(=O)c2ccccc2)n1	-0.4	93.1*	-0.273	i	1.5	40.3
c1ccc(Cn2nnc3c(N4CCOCC4)ncnc32)cc1	-0.3	-10.5	-0.884	·	4.7	-2.0
Fc1ccccc1Nc1nc(-c2ccncc2)nc2ccccc12	-1.7	96.2*	-0.146	i	4.8	23.6
Oc1c(CN2CCCCC2)cc(Br)c2cccnc12	3.1	100.5*	-0.638	i	7.5	·
CN(C)C(=O)CSc1nnc(-c2ccncc2)n1Cc1ccco1	2.3	-6.5	-0.175	i	3.0	8.9

Source: PubChem (several laboratories)
